Results taken from ChEMBL document CHEMBL5046219, “Optimization of N-Phenylpropenoyl-l-amino Acids as Potent and Selective Inducible Nitric Oxide Synthase Inhibitors for Parkinson's Disease” (J Med Chem, 2021).
Calls of active or inactive are those of the source. The rule behind the calls is not given here.

Experiments:
[1] = Effective permeability of compound in PBS buffer at pH 7.4 at 200 uM incubated for 17 hrs by PAMPA-BBB assay; assay type: ADME; conditions: read-out: Peff
Method in brief: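 PAMPA-BBB: the donor filter was coated with porcine brain lipid (20 mg/mL in dodecane). Compound was loaded at 200 μM in 10 mM PBS pH 7.4, with PBS as acceptor. Plates were incubated 17 h at 25 °C in saturated humidity with 100 rpm orbital shaking. Donor and acceptor concentrations were read by UV and Pe was calculated from the flux equation. Values are the mean of triplicates with SD.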

Nitric oxide synthase 1 = Nitric oxide synthase 1 (Homo sapiens, UniProt P29475); assay: Inhibition of human nNOS assessed as reduction in L-[3H]-citrulline level using L-[3H]-arginine as substrate incubated for 1 hr
[2] = target: Nitric oxide sythases; iNOS & nNOS (Homo sapiens) (UniProt P29475+P35228); assay: Selectivity ratio of IC50 for human nNOS to IC50 for human iNOS; assay type: protein assay
Method in brief: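 Human nNOS and human iNOS each converting [³H]arginine (10 nM) to [³H]citrulline, with [¹⁴C]citrulline (80−120 nM) as internal standard, in 50 mM HEPES at 37 °C for 1 h. Cofactors were NADP⁺, G6P/G6PDH, MgCl₂, FAD, FMN and BH₄; nNOS also had calmodulin, CaCl₂ and glutathione. Eight concentrations (0.01−10 μM). Stopped with MES, passed over cation-exchange resin, filtrate counted. Background set with 10 μM AMT. Each IC50 from a curve, repeated three times.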

Nitric oxide synthase 3 = target: T1, Nitric oxide synthase 3 (Homo sapiens, UniProt P29474); assay: Inhibition of human eNOS assessed as reduction in L-[3H]-citrulline level using L-[3H]-arginine as substrate incubated for 1 hr
T1 sequence (P29474 whole entry): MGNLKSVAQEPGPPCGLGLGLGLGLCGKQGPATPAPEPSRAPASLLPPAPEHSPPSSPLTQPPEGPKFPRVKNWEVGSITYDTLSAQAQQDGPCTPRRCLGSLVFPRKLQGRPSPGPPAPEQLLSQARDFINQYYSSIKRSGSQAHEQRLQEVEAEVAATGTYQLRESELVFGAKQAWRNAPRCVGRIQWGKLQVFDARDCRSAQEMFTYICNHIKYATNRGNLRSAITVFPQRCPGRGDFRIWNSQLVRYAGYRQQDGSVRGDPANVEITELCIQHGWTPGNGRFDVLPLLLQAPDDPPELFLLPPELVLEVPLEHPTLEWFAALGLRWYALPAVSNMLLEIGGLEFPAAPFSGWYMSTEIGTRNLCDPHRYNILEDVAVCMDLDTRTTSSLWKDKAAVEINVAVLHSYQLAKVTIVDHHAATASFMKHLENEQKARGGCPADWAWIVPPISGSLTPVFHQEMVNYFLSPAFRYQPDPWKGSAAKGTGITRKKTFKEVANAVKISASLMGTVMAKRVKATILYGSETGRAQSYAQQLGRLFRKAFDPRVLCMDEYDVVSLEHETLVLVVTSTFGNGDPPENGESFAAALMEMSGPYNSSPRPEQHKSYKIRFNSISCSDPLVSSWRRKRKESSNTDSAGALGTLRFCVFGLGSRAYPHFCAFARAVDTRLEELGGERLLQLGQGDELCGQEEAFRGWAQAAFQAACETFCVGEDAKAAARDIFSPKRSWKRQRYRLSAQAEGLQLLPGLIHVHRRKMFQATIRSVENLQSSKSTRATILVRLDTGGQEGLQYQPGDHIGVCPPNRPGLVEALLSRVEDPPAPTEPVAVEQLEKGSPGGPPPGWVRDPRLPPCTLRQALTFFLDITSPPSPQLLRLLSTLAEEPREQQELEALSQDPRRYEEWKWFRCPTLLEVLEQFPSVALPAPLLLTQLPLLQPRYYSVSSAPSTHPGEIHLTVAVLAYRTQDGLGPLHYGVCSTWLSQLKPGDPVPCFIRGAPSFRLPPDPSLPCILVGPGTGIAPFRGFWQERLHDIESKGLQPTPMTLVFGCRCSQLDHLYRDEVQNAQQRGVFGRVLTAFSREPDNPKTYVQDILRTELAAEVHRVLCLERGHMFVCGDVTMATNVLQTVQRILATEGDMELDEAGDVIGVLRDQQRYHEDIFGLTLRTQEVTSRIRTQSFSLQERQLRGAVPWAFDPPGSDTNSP

Homo sapiens = species on record: Homo sapiens; assay: Selectivity ratio of IC50 for human eNOS to IC50 for human iNOS
Method in brief: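 Human iNOS, eNOS or nNOS was incubated 1 h at 37 °C in 50 mM HEPES with 10 nM [3H]arginine and [14C]citrulline internal standard. Cofactors were NADP⁺, G6P, G6P dehydrogenase, MgCl2, FAD, FMN and BH4. eNOS and nNOS reactions also contained 25 nM calmodulin, 0.5 mM CaCl2 and 3.5 mM glutathione. Reactions were stopped with MES and passed through cation exchange resin, and [3H]citrulline was counted. Background was set with 10 μM AMT. IC50 values came from eight concentrations (0.01–10 μM), in three repeated experiments.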

[3] = target: Nitric oxide synthase, inducible (Homo sapiens, UniProt P35228); assay: Inhibition of human iNOS assessed as reduction in L-[3H]-citrulline level using L-[3H]-arginine as substrate incubated for 1 hr
BV-2 = assay: Anti-neuroinflammation in mouse BV-2 cells assessed as inhibition of LPS-induced NO production at 1 uM preincubated for 6 hrs followed by LPS addition measured after 24 hrs by Griess reagent based assay; assay type: functional
Method in brief: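 BV-2 murine microglia were grown in DMEM with 10% FBS at 37 °C and 5% CO2, then seeded at 5 × 10³ cells/well. After 24 h, compound was added at 1 μM. LPS (500 ng/mL) followed 6 h later. After a further 24 h, medium was collected and NO was read at 540 nm with a colorimetric NO detection kit.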

[4] = Cmax in Balb/c mouse blood at 30 mg/kg, po administered as single dose measured upto 24 hrs by LC-MS analysis; assay type: ADME, organism-based; design: route oral, dose 30 mg/kg, time <=24
Method in brief: (§1)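 Male BALB/c mice were fasted 16 h and then given a single intragastric dose of 30 mg/kg. Blood and brain were collected after decapitation at 5, 10, 15 and 30 min and at 1, 2, 6, 8, 12 and 24 h. Plasma was obtained by centrifugation and brains were homogenized in saline. Samples underwent methanol protein precipitation and single-quadrupole LC-MS on a C18 column at 30 °C, using isocratic 40% acetonitrile with 0.1% formic acid.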

[5] = Half life in Balb/c mouse brain at 30 mg/kg, po administered as single dose measured upto 24 hrs by LC-MS analysis; assay type: ADME, organism-based; method in brief: as §1
[6] = Half life in Balb/c mouse blood at 30 mg/kg, po administered as single dose measured upto 24 hrs by LC-MS analysis; assay type: ADME, organism-based; method in brief: as §1
[7] = AUC (0 to infinity) in Balb/c mouse brain at 30 mg/kg, po administered as single dose measured upto 24 hrs by LC-MS analysis; assay type: ADME, organism-based; design: route oral, dose 30 mg/kg, time <=24; method in brief: as §1
[8] = AUC (0 to infinity) in Balb/c mouse blood at 30 mg/kg, po administered as single dose measured upto 24 hrs by LC-MS analysis; assay type: ADME, organism-based; design: route oral, dose 30 mg/kg, time <=24; method in brief: as §1
[9] = Cmax in Balb/c mouse brain at 30 mg/kg, po administered as single dose measured upto 24 hrs by LC-MS analysis; assay type: ADME, organism-based; design: route oral, dose 30 mg/kg, time <=24; method in brief: as §1

Chain of Nitric oxide synthase 1 (P29475 whole entry): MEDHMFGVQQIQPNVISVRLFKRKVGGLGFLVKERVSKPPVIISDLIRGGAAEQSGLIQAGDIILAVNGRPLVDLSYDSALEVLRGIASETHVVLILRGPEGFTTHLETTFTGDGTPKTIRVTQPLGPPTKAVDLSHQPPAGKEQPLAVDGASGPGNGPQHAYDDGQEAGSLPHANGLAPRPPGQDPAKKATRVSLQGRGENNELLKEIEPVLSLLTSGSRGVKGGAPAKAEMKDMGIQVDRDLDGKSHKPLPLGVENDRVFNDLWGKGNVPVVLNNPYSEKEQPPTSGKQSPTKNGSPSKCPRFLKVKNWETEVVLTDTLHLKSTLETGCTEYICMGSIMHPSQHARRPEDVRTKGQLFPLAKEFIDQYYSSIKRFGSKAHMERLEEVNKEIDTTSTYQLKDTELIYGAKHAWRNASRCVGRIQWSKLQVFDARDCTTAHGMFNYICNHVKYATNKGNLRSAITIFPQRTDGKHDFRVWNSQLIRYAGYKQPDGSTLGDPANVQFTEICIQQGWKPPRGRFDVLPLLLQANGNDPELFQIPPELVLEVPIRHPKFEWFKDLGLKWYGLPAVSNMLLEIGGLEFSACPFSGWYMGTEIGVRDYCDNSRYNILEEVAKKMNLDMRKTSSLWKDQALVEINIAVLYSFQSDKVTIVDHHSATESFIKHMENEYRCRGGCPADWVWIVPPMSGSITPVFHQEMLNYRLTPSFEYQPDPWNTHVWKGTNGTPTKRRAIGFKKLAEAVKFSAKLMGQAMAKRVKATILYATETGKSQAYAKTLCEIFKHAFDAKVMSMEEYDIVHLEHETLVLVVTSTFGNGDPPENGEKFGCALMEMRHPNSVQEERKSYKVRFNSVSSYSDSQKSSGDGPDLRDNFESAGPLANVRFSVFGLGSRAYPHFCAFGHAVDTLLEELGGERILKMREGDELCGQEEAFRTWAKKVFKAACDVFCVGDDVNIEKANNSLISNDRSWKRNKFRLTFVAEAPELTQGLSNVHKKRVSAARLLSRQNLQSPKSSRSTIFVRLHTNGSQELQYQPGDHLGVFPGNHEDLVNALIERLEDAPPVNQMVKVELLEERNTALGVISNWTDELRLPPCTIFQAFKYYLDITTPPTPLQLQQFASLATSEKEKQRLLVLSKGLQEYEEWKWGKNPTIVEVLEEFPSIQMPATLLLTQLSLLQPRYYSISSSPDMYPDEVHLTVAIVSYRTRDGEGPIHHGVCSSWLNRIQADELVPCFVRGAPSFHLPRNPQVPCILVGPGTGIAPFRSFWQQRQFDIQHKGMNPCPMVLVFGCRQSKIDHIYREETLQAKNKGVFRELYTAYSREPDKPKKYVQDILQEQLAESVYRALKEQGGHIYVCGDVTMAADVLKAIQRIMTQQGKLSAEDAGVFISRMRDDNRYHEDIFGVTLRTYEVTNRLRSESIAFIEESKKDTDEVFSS
Chain of Nitric oxide sythases; iNOS & nNOS (Homo sapiens) (P29475 whole entry, looked up): as the sequence (P29475 whole entry) above
Chain of Nitric oxide sythases; iNOS & nNOS (Homo sapiens) (P35228 whole entry, looked up): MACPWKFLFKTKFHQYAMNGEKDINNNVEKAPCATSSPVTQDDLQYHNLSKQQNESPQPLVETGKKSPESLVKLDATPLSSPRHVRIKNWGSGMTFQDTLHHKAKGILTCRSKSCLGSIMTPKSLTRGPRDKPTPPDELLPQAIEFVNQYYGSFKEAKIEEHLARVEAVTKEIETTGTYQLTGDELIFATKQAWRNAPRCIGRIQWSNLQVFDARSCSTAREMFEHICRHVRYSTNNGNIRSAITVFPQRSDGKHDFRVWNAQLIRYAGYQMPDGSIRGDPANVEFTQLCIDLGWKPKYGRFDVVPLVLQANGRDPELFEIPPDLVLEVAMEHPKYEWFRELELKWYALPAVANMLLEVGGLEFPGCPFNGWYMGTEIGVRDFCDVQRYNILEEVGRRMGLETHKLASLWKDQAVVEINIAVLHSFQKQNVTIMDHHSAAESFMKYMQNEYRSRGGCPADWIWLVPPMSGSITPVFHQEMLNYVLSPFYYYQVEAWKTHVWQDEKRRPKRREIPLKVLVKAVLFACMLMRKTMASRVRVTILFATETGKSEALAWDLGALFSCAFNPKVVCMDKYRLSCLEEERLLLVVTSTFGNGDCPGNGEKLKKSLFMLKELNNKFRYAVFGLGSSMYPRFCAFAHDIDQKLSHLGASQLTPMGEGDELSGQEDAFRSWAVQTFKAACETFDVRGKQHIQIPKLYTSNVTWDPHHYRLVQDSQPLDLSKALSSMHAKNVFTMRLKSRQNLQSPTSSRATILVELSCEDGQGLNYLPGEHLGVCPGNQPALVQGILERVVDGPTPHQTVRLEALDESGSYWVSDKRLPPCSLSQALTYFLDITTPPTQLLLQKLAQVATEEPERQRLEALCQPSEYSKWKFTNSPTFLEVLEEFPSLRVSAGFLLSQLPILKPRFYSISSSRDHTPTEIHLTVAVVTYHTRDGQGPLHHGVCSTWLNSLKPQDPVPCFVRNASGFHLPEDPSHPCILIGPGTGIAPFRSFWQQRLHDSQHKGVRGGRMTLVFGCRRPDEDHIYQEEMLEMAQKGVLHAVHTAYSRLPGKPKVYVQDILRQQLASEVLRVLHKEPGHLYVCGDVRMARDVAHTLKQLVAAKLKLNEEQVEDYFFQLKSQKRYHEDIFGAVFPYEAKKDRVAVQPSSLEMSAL
Chain of Nitric oxide synthase, inducible (P35228 whole entry): as the sequence (P35228 whole entry, looked up) above

CC(=N)NCc1cccc(CN)c1 [1400W]
Papp at 17 h, 200 µM [1]: 3.18 ×10⁻⁶ cm/s

O=C(/C=C/c1ccc(Cl)c(Cl)c1)N[C@@H](Cc1ccc(F)cc1)C(=O)O
IC50 (Nitric oxide synthase 1): 149 µM
Ratio IC50 [2]: 149
IC50 (Nitric oxide synthase 3): 164 µM
Ratio IC50 (Homo sapiens): 165
IC50 [3]: 0.993 µM
Activity (BV-2): Active

COc1cc(/C=C/C(=O)N[C@H](Cc2ccc(O)cc2)C(=O)O)ccc1O
IC50 (Nitric oxide synthase 1): 40.3 µM
Cmax [4]: 1000 ng/mL
half-life [5]: 0.9 h
Ratio IC50 [2]: 45
half-life [6]: 1.2 h
AUC(0-inf) [7]: 567 ng·h/mL
AUC(0-inf) [8]: 3450 ng·h/mL
IC50 (Nitric oxide synthase 3): 46.6 µM
Cmax [9]: 40.2 ng/mL
Ratio IC50 (Homo sapiens): 52
IC50 [3]: 0.892 µM
Papp at 17 h, 200 µM [1]: 1.23 ×10⁻⁶ cm/s

O=C(/C=C/c1ccccc1Cl)N[C@@H](Cc1ccc(F)cc1)C(=O)O
IC50 (Nitric oxide synthase 1): 126 µM
Ratio IC50 [2]: 153
IC50 (Nitric oxide synthase 3): 147 µM
Ratio IC50 (Homo sapiens): 180
IC50 [3]: 0.82 µM
Activity (BV-2): Active

CC(C)C[C@H](NC(=O)/C=C/c1ccc(Cl)c(Cl)c1)C(=O)O
IC50 (Nitric oxide synthase 1): 29.6 µM
Ratio IC50 [2]: 39
IC50 (Nitric oxide synthase 3): 29.7 µM
Ratio IC50 (Homo sapiens): 39
IC50 [3]: 0.765 µM
Activity (BV-2): Active
